Laboratory results taken from PMC4855511 (Clinical chemistry, 2011).
Values belong to the substance of their own block, whether it stands above or below them.

Columns and labels:
[1] = cited from earlier work
[2] = test system: GC-A; settings: ref [15], cited from earlier work
[3] = in vivo, ref [27], [28]; cited from earlier work
[4] = molecular target: T1, human GC-A (Homo sapiens, UniProt P16066); assay: Cellular cGMP elevation in HEK293 cells stably expressing human GC-A; assay type: cell-based
T1 sequence (P16066 33-1061): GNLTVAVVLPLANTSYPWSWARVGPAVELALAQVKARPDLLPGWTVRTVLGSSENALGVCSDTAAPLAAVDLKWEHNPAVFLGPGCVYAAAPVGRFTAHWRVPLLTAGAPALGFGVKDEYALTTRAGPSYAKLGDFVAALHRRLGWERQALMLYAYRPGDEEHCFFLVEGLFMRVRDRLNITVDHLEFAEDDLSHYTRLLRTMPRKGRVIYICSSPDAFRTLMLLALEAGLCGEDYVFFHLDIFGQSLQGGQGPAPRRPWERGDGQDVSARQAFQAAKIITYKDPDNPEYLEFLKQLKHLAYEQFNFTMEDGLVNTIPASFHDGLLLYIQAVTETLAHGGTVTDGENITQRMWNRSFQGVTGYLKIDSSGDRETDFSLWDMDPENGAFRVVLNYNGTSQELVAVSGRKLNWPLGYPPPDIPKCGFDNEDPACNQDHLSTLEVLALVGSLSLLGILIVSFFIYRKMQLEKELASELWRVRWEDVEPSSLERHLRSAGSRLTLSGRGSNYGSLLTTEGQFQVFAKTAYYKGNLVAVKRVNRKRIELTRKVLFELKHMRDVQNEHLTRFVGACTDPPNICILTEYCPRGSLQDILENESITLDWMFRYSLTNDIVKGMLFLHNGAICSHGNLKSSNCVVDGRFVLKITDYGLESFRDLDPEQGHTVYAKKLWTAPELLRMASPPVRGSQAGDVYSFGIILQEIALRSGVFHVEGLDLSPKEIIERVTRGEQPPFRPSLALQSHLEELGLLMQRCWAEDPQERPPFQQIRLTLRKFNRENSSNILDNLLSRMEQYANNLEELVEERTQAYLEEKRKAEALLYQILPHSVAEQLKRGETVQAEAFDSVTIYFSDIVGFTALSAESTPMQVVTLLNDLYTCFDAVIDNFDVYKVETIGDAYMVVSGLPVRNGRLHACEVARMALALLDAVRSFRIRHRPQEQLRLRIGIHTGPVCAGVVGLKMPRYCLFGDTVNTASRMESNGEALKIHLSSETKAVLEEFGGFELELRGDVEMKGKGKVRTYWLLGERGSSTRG
Method in brief: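 HEK293 cells stably expressing human GC-A, held serum-free 4–12 h to 75%–90% confluence. Preincubated 10 min at 37 °C in DMEM with 1 mmol/L IBMX and 25 mmol/L HEPES pH 7.4, then exposed 3 min to increasing peptide in the same medium. Stopped with ice-cold 80% ethanol; dried supernatant assayed for cGMP by RIA. Triplicates in 3 separate assays; EC50 with 95% CI.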

[5] = molecular target: T1, human GC-A; assay: Whole-cell 125I-ANP competition binding, 293-GC-A cells; settings: IC50 proBNP1–108 / IC50 BNP1–32
Method in brief: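 293-GC-A cells on poly-d-lysine, at 75%–90% confluence, held 1–2 h at 37 °C in DMEM with 0.2% BSA. Incubated 1 h at 4 °C with ¹²⁵I-ANP in 1% BSA binding medium, with or without increasing unlabeled peptide. Washed twice with ice-cold PBS, lysed in 1 mol/L NaOH, γ-counted. B/Bo plotted against log competitor to give IC50. Triplicates in 3 experiments.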

[6] = Proteolytic inactivation by human kidney membranes with GC-A receptor bioassay; assay type: in vitro ADME

Substance: glycosylated proBNP1–108: glycosylated version of human proBNP1–108 studied in cited literature
- Half-life in rats compared with nonglycosylated proBNP1–108 ([1]; result in words, ref [26]): longer half-life
- Potency on activation of GC-A, glycosylated versus nonglycosylated ([2]; result in words): no significant difference

Substance: B-type natriuretic peptide [BNP, reference compound]
- Half-life in humans [3]: 20 min
- Half-life in rats ([1]; rat, in vivo): 1 min

- Fold greater EC50 than BNP1–32 on GC-A ([4]; EC50 proBNP1–108 / EC50 BNP1–32): approximately 13 fold
- Maximal stimulation of GC-A ([4]; result in words): near-maximum activities
- Fold higher IC50 than BNP1–32 on GC-A [5]: approximately 35 fold
Substance: proBNP1–108: recombinant human 108-residue BNP prohormone with N-terminal His6-tag and rTEV site, expressed in E. coli
- Fold longer half time for degradation by human kidney membranes than BNP1–32 [6]: 2.7 fold
- Fold longer time for complete inactivation than BNP1–32 [6]: 6 fold
- Fold reduced potency compared with BNP1–32 ([2]; cGMP in human endothelial and vascular smooth muscle cells): 6- to 8 fold
